ChEMBL document CHEMBL1821668, “Isolation and characterization of aphidicolin and chlamydosporol derivatives from Tolypocladium inflatum” (J Nat Prod, 2011)

Columns and labels:
[1] = Cytotoxicity against human EC109 cells after 72 hrs by MTS assay; type: functional, cell-based; conditions: ECa-109, 72 h
Summary of the method: (§1)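 Triplicate wells seeded at (2–5) × 10^3 cells each, depending on growth rate, and left overnight to attach. Medium was then replaced with medium containing test compound at serial dilutions from 100 mM DMSO stocks, or 0.1% DMSO. Incubation was 72 h at 37 °C in humidified 5% CO2. MTS was added in the dark, with a 90 min read-out incubation at 37 °C.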

MCF7 = test: Cytotoxicity against human MCF7 cells after 72 hrs by MTS assay; type: functional, cell-based; conditions: MCF7, 72 h; summary of the method: as §1
[2] = Cytotoxicity against human CNE1-LMP1 cells after 72 hrs by MTS assay; type: functional, cell-based; conditions: CNE1-LMP1, 72 h; summary of the method: as §1
A549 = test: Cytotoxicity against human A549 cells after 72 hrs by MTS assay; type: functional, cell-based; conditions: A549, 72 h; summary of the method: as §1
A-375 = test: Cytotoxicity against human A375 cells after 72 hrs by MTS assay; type: functional, cell-based; conditions: A-375, 72 h; summary of the method: as §1
PANC-1 = test: Cytotoxicity against human PANC1 cells after 72 hrs by MTS assay; type: functional, cell-based; conditions: PANC-1, 72 h; summary of the method: as §1
[3] = Cytotoxicity against human MGC cells after 72 hrs by MTS assay; type: functional, cell-based; summary of the method: as §1
HaCaT = test: Cytotoxicity against human HaCaT cells after 72 hrs by MTS assay; type: functional, cell-based; summary of the method: as §1
[4] = Cytotoxicity against human Hep3B2 cells after 72 hrs by MTS assay; type: functional, cell-based, Hep 3B2; conditions: Hep3B; summary of the method: as §1

Row | Structure (SMILES) | IC50 [1] [µM] | IC50 (MCF7) [µM] | IC50 [2] [µM] | IC50 (A549) [µM] | IC50 (A-375) [µM] | IC50 (PANC-1) [µM] | IC50 [3] [µM] | IC50 (HaCaT) [µM] | IC50 [4] [µM]
1 | COc1cc(=O)oc2c1[C@H](O[C@@H]1O[C@@H](C)[C@@H](C)c3oc(=O)cc(OC)c31)O[C@@H](C)[C@@H]2C [INFLATIN E] | > 100 | > 100 | > 100 | > 100 | > 100 | > 100 | > 100 | > 100 | > 100
2 | COc1cc(=O)oc2c1[C@H](O[C@@H]1O[C@@H](C)[C@@H](C)c3oc(=O)cc(OC)c31)O[C@@H](C)[C@H]2C [INFLATIN D] | > 100 | > 100 | > 100 | > 100 | > 100 | > 100 | > 100 | > 100 | > 100
3 | CC(=O)OC[C@@]1(O)CC[C@]23C[C@H]1C[C@@H]2CC[C@H]1[C@]2(C)CO[C@H](c4ccc(O)cc4)O[C@@H]2CC[C@@]13C [INFLATIN B] | 70.8 | 75.2 | 15 | 25 | 25.5 | 53.2 | > 100 | 55.1 | 7.3
4 | C[C@@]12CO[C@H](c3ccc(O)cc3)O[C@@H]1CC[C@@]1(C)[C@H]2CC[C@H]2C[C@@H]3C[C@@]21CC[C@]3(O)CO [INFLATIN A] | 47.1 | 33.5 | 39.1 | 75.3 | 47.3 | 19.9 | 54.5 | 49.1 | 14.8
5 | CC(=O)O[C@H]1C(=O)[C@@]2(C)[C@H]([C@H](OC(=O)c3ccccc3)[C@]3(O)C[C@H](OC(=O)[C@H](O)[C@@H](NC(=O)c4ccccc4)c4ccccc4)C(C)=C1C3(C)C)[C@]1(OC(C)=O)CO[C@@H]1C[C@@H]2O [PACLITAXEL] | 0.14 | 0.014 | 0.0042 | 0.03 | 0.0089 | 0.0011 | 0.0064 | 0.024 | 1.6e-05
6 | COc1cc(=O)oc2c1[C@H](O[C@@H]1O[C@@H](C)[C@H](C)c3oc(=O)cc(OC)c31)O[C@@H](C)[C@@H]2C [INFLATIN F] | > 100 | > 100 | > 100 | > 100 | > 100 | > 100 | > 100 | > 100 | 57.5
7 | COc1cc(=O)oc2c1[C@H](O)O[C@@H](C)[C@H]2C [INFLATIN C] | > 100 | > 100 | > 100 | > 100 | > 100 | > 100 | > 100 | > 100 | > 100
